Source: PubChem
OXTR potentiator = potentiators of human oxytocin receptor; P30559; CHO-OTR cells, Fluo-8 calcium fluorescence, potentiator mode; 0% = oxytocin EC15, 100% = EC100; activation, % at 3 µM; 320,000 compounds, 0.061% hits; AID 2445;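 active means activation above that plate's cutoff, the mean activation of tested compounds plus 3 SD, cut at about 6.6% in these data, passing the limit was not always enough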;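 further: 100% uses oxytocin at 75 nM as the full agonist control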
Target sequence (P30559 whole entry, looked up): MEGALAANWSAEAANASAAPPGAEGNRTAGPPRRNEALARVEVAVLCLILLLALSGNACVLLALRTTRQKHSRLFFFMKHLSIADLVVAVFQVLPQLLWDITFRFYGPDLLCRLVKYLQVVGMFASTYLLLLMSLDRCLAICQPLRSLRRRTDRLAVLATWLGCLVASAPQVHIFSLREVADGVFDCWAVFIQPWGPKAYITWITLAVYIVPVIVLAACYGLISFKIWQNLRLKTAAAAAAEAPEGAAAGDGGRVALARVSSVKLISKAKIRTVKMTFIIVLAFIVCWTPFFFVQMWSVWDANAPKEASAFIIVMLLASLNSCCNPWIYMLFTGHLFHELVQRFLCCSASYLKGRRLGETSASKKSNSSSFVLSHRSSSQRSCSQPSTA
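Measured by – Fluo-8 calcium dye fluorescence · Test system – human OTR in CHO cells · Dosing – one concentration, 3.0 µM compound · Controls – EC15 oxytocin alone as 0%, 75 nM oxytocin as 100% · Evaluation – normalized max/min fluorescence ratio, % activation · Timing – 6 min pre-incubation, 100 s read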
TAAR1 ag = human TAAR1 agonism. Q96RJ0. CHO RD-HGA16 TAAR1, Fluo-8 calcium fluorescence; vehicle wells 0%, saturating PEA agonist 100%. activation, % at 3 µM. 360,000 compounds, 0.99% hits;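 active means activation above the mean activation of all test compounds in the run plus 3 SD, cut at about 38% in these data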
Target sequence (Q96RJ0 whole entry, looked up): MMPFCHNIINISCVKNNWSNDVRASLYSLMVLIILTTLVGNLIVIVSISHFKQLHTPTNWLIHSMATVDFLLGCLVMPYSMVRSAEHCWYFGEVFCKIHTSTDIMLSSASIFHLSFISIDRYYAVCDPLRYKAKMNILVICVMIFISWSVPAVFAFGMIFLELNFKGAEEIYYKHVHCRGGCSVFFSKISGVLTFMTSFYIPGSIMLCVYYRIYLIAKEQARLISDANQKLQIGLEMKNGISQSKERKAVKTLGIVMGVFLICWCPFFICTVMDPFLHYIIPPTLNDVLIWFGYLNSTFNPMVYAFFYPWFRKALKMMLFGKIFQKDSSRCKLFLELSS
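Signal – calcium-sensitive Fluo-8 signal, excitation 470-495, emission 515-575 nm · System – RD-HGA16 (CHO) cells co-expressing Gα16 and hTAAR1 · Incubation – 17-24 h seeding, 75 min 37 °C dye, 30 min RT · Compound dosing – 3 µM single concentration · Repeats – no replicates (n 1)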
OXTR agonist = agonists of human oxytocin receptor | 320,000 compounds, 0.32% hits | P30559 | activation, % at 3 µM | CHO-OTR cells, Fluo-8 calcium fluorescence; normalized: DMSO 0%, oxytocin 100%;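 active means activation above the mean of all tested compounds plus 3 SD, cutoff set per screening run, cut at about 20% in these data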;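 further: peak over basal fluorescence ratio from a 100 s FLIPR kinetic read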
V1aR counter = V1a receptor agonism, counter-screen for OXTR agonists; 320,000 compounds, 0.25% hits; AID 2797; P37288; activation, % at 3 µM; CHO-V1R cells, Fluo-8 calcium fluorescence, agonist mode; 0% DMSO, 100% 3 nM vasopressin;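 active means activation above the mean activation of all tested compounds plus 3 SD, per screening run, cut at about 20% in these data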;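 further: signal is peak over basal fluorescence ratio across a 100 second FLIPR read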
TAAR1 antagonist = antagonists of human TAAR1; Q96RJ0; CHO RD-HGA16 TAAR1, Fluo-8 calcium fluorescence, antagonist; inhibition, % at 3 µM; 360,000 compounds, 1.5% hits; AID 624466;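 active means inhibition above a per-plate cutoff, the mean inhibition of test compounds on that plate plus 3 SD, cut at about 49% in these data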;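 further: 0% = DMSO plus EC80 beta-PEA response and 100% = DMSO alone without agonist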
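Test system: hTAAR1-expressing CHO RD-HGA16 cells, Gα16-coupled; Probe or stimulus: EC80 β-phenethylamine stimulus; Compound dosing: single nominal final test compound concentration of 3 µM; Timing: 140 s kinetic read after compound, 140 s after agonist; Signal: Fluo-8 calcium-sensitive fluorescence; Measure: % inhibition of agonist calcium response; Controls: DMSO and EC80 PEA controls.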
OXTR pot cf = human OXTR potentiation, confirmation; shares compounds with OXTR potentiator; CHO-OTR cells, Fluo-8 calcium fluorescence; scaled from low-dose to maximal oxytocin; activation, % at 3 µM; 180 tested, under 10 active; AID 434985;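 active means mean percent activation over triplicates above a cutoff set from solvent-only control plates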;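 further: compounds tested in the presence of an EC15 dose of oxytocin; 0% = EC15 oxytocin with DMSO and 100% = EC100 oxytocin with DMSO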
The depositor's hits bear a star; . = no result given. Shown are actives, neighbours in structure and some others; about 2.3% of the full set was active somewhere.

SMILES | OXTR potentiator | TAAR1 ag | OXTR agonist | V1aR counter | TAAR1 antagonist | OXTR pot cf
O=C(NNC(=O)c1ccc(-c2ccccc2)cc1)c1ccccc1 | 12* | 0 | 2 | 1 | -1 | -9
COCCN(C(=O)Cc1cccs1)C(C(=O)NCc1ccc(OC)cc1)c1ccc(OC)cc1 (centres undefined) | -7 | 9 | -1 | 0 | -1 | .
CCOC(=O)N1CCN(C(=O)COc2ccc(Cl)cc2)CC1 | 12* | 12 | 2 | 1 | 6 | -6
Cc1cc(=O)oc2c3c(cc(OCC(=O)NCC(=O)N[C@H](C(=O)O)C(C)C)c12)OC(C)(C)CC3 | 12* | 1 | 0 | -1 | 10 | -5
COc1cc(OC)cc(-c2c(-c3cccs3)c3cc(-c4ccc(C(N)=O)cc4)ccc3n2C)c1 | 13* | 17 | 3 | 2 | -5 | -5
NC(=O)c1ncn([C@@H]2O[C@H](CNCc3cc(Cl)ccc3OCc3ccc(Cl)cc3)[C@@H](O)[C@H]2O)n1 | . | 4 | . | . | 1 | .
Nc1c(-c2cccs2)nc2ccccn12 | . | 3 | . | . | -9 | .
CCCCc1ccc(NC(=O)N[C@H](C(=O)O)C(C)CC)cc1 (some centres undefined) | 13* | 0 | -3 | -1 | -19 | 1
O=C(CSc1nc2nn(-c3ccccc3)c(=O)c-2c2n1CCCCC2)Nc1cccc(F)c1 | -9 | 0 | 2 | 0 | 20 | .
CC(C)CC1NC(=O)c2cc(Cl)ccc2-n2c1nc1cc(F)ccc1c2=O (centres undefined) | 15* | 3 | -3 | -1 | -10 | 3
CN1CCN(c2ncnc3c2ncn3[C@H]2CN(Cc3cccs3)C[C@@H](CO)O2)CC1 | . | 0 | . | . | 4 | .
COc1ccc(S(=O)(=O)N2CCOC2CNC(=O)C(=O)NCCc2ccccc2)cc1OC (centres undefined) | -7 | 20 | 2 | 1 | -3 | .
O=C(N/N=C/c1ccc[nH]1)c1ccc(COc2cccc3cccnc23)cc1 | 0 | 6 | -2 | 0 | 39 | .
CC1CCCC(NC(=O)COC(=O)c2ccccc2NC(=O)c2ccco2)C1C (centres undefined) | 10* | 14 | 0 | -1 | -7 | -4
Cn1c(=O)c2c(nc(Br)n2CC(=O)C23CC4CC(CC(C4)C2)C3)n(C)c1=O | 10* | 18 | -1 | 0 | 30 | -4
CCn1cc(C(=O)NCC(OC)OC)c(=O)c2cc(S(=O)(=O)N3CCOCC3)ccc21 | 13* | 1 | 1 | 1 | 2 | -6
Cc1ccc(SC2=C[C@@]3(O)CC[C@@H](O)[C@@](Sc4ccc(C)cc4)(C2=O)[C@H]3O)cc1 | . | -1 | . | . | -12 | .
CCNc1nc(NC(C)C)nc(N(C)C#N)n1 | 13* | 2 | -1 | 1 | 6 | 3
COc1ccc(-c2nc(CN3CCC(C(=O)NC4CCCC4)CC3)c(C)o2)cc1OC | 16* | 3 | 0 | 0 | -18 | -4
Cc1cc(CNC(=O)CCc2nnc(CCCc3ccccc3)o2)nn1C | -7 | 6 | 0 | 0 | -3 | .
COc1cc(/C=C2/C(=N)N3C(SC)=NSC3=NC2=O)ccc1OC(=O)c1ccco1 | -4 | -1 | 0 | 0 | -4 | .
Cc1oc(-c2ccc(Cl)cc2)nc1CS(=O)CC(=O)NCc1ccco1 (centres undefined) | 7.9* | -1 | -1 | 1 | -19 | -8
O=C(/C=C/c1ccc([N+](=O)[O-])cc1)c1cccnc1 | 13* | 3 | 3 | 1 | -29 | -6
CCn1c(=O)c(C(=O)Nc2ccccn2)c(O)c2ccccc21 | 12* | 11 | 0 | 3 | -4 | -3
C/C(=N/NC(=O)CNC(=O)c1ccccn1)c1cccc([N+](=O)[O-])c1 | 12* | 7 | 1 | 1 | 11 | -3
SMILES | OXTR potentiator | TAAR1 ag | OXTR agonist | V1aR counter | TAAR1 antagonist | OXTR pot cf
C[C@H]1COC(=O)[C@@H](Cc2ccc(F)cc2)C/C=C\C[C@@H](CC(=O)NCCO)C(=O)N1 | 14* | 8 | 2 | 1 | 9 | -3
Cc1cc(C)c(NC(=O)CNC(=O)COC(=O)Cc2cccs2)c(C)c1 | -8 | 4 | -2 | -1 | -18 | .
O=C(Cn1cnc(S(=O)(=O)N2CCCCC2)c1)N1CCN(c2ccc([N+](=O)[O-])cc2)CC1 | 2 | . | 0 | 0 | . | .
COc1ccc(NS(=O)(=O)c2cccc(C(=O)N/N=C/c3cn(-c4ccccc4)nc3-c3ccc(OC)cc3)c2)cc1 | 8.9* | -1 | 1 | 1 | -6 | -3
CC(=O)N1CCN(C(=O)C(Cc2c[nH]c3ccccc23)NC(=O)c2ccccc2Cl)CC1 (centres undefined) | 15* | 0 | 2 | 0 | 7 | -6
Cc1ccc(-n2nc(C(=O)c3ccccc3)n3c(=O)c(Cc4ccccc4)nnc23)cc1 | 9.9* | 8 | -1 | -2 | -1 | 0
CCOC(=O)c1c(CN2CCC(C)CC2)oc2ccc(OC)cc12 | 12* | 8 | -2 | -1 | -21 | -5
Cc1c(C(=O)NCCc2ccccc2)oc2ccccc12 | 11* | -2 | -2 | -1 | 5 | -10
COc1cc(OC)cc(C(=O)NCC(=O)N2CCN(S(=O)(=O)c3ccccc3F)CC2)c1 | 14* | 2 | 1 | 0 | -9 | 1
O=C(NN1CCN(Cc2ccccc2)CC1)c1ccc(N2CCOCC2)c([N+](=O)[O-])c1 | -5 | 9 | 1 | 3 | -2 | .
COc1ccc(C(=O)Oc2cc(N)n(S(=O)(=O)c3ccccc3)n2)cc1 | -7 | 2 | -2 | 0 | 3 | .
Cc1ccc(S(=O)(=O)Nn2c(O)c(C=C3N=c4ccccc4=N3)sc2=S)cc1 | -3 | 11 | 1 | 1 | 33 | .
Cc1cc(C(=O)N2CCN(CCc3ccccc3)CC2)no1 | 10* | 0 | 1 | 0 | 6 | -2
CCN1C(=O)CC(C(=O)Nc2ccc(F)cc2)SC1=Nc1cccc(OC)c1 (centres undefined) | -2 | 11 | -1 | 0 | 32 | .
CC(C)CNC(=O)CC(=O)N/N=C/c1ccc(F)cc1 | 12* | 4 | 2 | 0 | 14 | -3
CCOc1ccc(NC(=O)c2ccccc2NC(=O)CNC2CCCC(C)C2C)cc1 (centres undefined) | 0 | 7 | 4 | 3 | -13 | .
CCCN(CCC)CCNC(=O)CCC(=O)Nc1ccc2nc(N3CCN(C)CC3)cc(C)c2c1 | 12* | 5 | 0 | 1 | -10 | -1
CC(=O)N1CCN(S(=O)(=O)c2cccc(C(=O)OCN3C(=O)c4ccccc4C3=O)c2)CC1 | 11* | 6 | 2 | 1 | -5 | -6
COc1cc(SC)ccc1C(=O)NCCCOC(C)C | 11* | 8 | 0 | 0 | 4 | -7
C[C@H]1[C@@H](c2ccccc2)Oc2ccc(Cl)cc2S(=O)(=O)N1Cc1ccc(Cl)cc1 | . | 0 | . | . | -33 | .
c1ccc(CNc2ccccn2)cc1 | -10 | 2 | 0 | -1 | 5 | .
Cc1noc(COc2ccccc2OCC(N)=O)n1 | 0 | 1 | 0 | 0 | 9 | .
CCOC(=O)c1sc(C)c2c1NC1(CCCCC1)NC2=O | 11* | 2 | -2 | -2 | -3 | 1
O=S(=O)(c1ccc(S(=O)(=O)N2CCOCC2)cc1)N1CCCC1 | 12* | 1 | 2 | 2 | -4 | -4
